Reference: ChEMBL document CHEMBL5058577, “EUbOPEN Chemogenomics Library 2 (Multiplex)” (2022)

Test system: HEK-293T
Assay: Multiplex assay against HEK293T
Type: toxicity, cell-based
Details: human
How it was run: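 Imaging took place on a CQ1 microscope at 37°C and 5% CO2 once compound had been added to live cells stained at seeding with Hoechst33342, BioTracker Green Microtubule Cytoskeleton Dye, MitoTracker Red and Annexin V Alexa Fluor 680. CellPathfinder machine-learning gating classed cells as Hoechst high-intensity objects or normal cells, classed normal cells as having healthy, pyknosed or fragmented nuclei, and classed pyknosed cells as mitotic or apoptotic. Tubulin, mitochondrial-mass and membrane-permeability phenotypes are per cents of the healthy-nucleus cells.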

[1] = 12 h, 1 µM, compound concentration 1 uM, replicate 1
[2] = 12 h, 1 µM, compound concentration 1 uM, replicate 2
[3] = 12 h, 10 µM, compound concentration 10 uM, replicate 1
[4] = 12 h, 10 µM, compound concentration 10 uM, replicate 2
[5] = 24 h, 1 µM, compound concentration 1 uM, replicate 1
[6] = 24 h, 1 µM, compound concentration 1 uM, replicate 2
[7] = 24 h, 10 µM, compound concentration 10 uM, replicate 1
[8] = 24 h, 10 µM, compound concentration 10 uM, replicate 2
[9] = 48 h, 1 µM, compound concentration 1 uM, replicate 1
[10] = 48 h, 1 µM, compound concentration 1 uM, replicate 2
[11] = 48 h, 10 µM, compound concentration 10 uM, replicate 1
[12] = 48 h, 10 µM, compound concentration 10 uM, replicate 2

`CSCC[C@H](NC=O)C(=O)N[C@@H](CC(C)C)C(=O)N[C@@H](Cc1ccccc1)C(=O)O` was tested, and the “Population Mitochondria Different-Phenotype (%)” value [1] was 47%, the “Population Tubulin-Different-Phenotype (%)” value [1] was 23% and the “Total Cell Count” value [1] was 466. For the same compound, the “Population Apoptotic (%)” value [2] was 28%, the “Population Mitochondria Different-Phenotype (%)” value [2] was 57% and the “Population Mitotic Cells (%)” value [2] was 71%. The “Population Tubulin-Different-Phenotype (%)” value [2] was 16%, the “Total Cell Count” value [2] was 437 and the “Population Mitochondria Different-Phenotype (%)” value [3] was 52%. For the same compound, the “Population Tubulin-Different-Phenotype (%)” value [3] was 37%, the “Total Cell Count” value [3] was 366 and the “Population Apoptotic (%)” value [4] was 54%. For the same compound, the “Population Mitochondria Different-Phenotype (%)” value [4] was 64%, the “Population Mitotic Cells (%)” value [4] was 45% and the “Population Tubulin-Different-Phenotype (%)” value [4] was 31%. The “Total Cell Count” value [4] was 375, the “Population Apoptotic (%)” value [5] was 21% and the “Population Mitochondria Different-Phenotype (%)” value [5] was 21%. For the same compound, the “Population Mitotic Cells (%)” value [5] was 78%, the “Population Tubulin-Different-Phenotype (%)” value [5] was 14% and the “Total Cell Count” value [5] was 679. For the same compound, the “Population Mitochondria Different-Phenotype (%)” value [6] was 37%, the “Population Tubulin-Different-Phenotype (%)” value [6] was 12% and the “Total Cell Count” value [6] was 550. For the same compound, the “Population Apoptotic (%)” value [7] was 25%, the “Population Mitochondria Different-Phenotype (%)” value [7] was 38% and the “Population Mitotic Cells (%)” value [7] was 75%. The “Population Tubulin-Different-Phenotype (%)” value [7] was 25%, the “Total Cell Count” value [7] was 479 and the “Population Apoptotic (%)” value [8] was 36%. For the same compound, the “Population Mitochondria Different-Phenotype (%)” value [8] was 53%, the “Population Mitotic Cells (%)” value [8] was 64% and the “Population Tubulin-Different-Phenotype (%)” value [8] was 22%. The “Total Cell Count” value [8] was 490, the “Population Apoptotic (%)” value [9] was 29% and the “Population Mitochondria Different-Phenotype (%)” value [9] was 12%. The “Population Tubulin-Different-Phenotype (%)” value [9] was 12%, the “Total Cell Count” value [9] was 1154 and the “Population Apoptotic (%)” value [10] was 20%. For the same compound, the “Population Mitochondria Different-Phenotype (%)” value [10] was 17%, the “Population Mitotic Cells (%)” value [10] was 79% and the “Total Cell Count” value [10] was 838. The “Population Apoptotic (%)” value [11] was 28%, the “Population Mitochondria Different-Phenotype (%)” value [11] was 24% and the “Population Mitotic Cells (%)” value [11] was 71%. For the same compound, the “Population Tubulin-Different-Phenotype (%)” value [11] was 12%, the “Total Cell Count” value [11] was 704 and the “Population Apoptotic (%)” value [12] was 36%. The “Population Mitochondria Different-Phenotype (%)” value [12] was 28%, the “Population Mitotic Cells (%)” value [12] was 63% and the “Population Tubulin-Different-Phenotype (%)” value [12] was 14%. The “Total Cell Count” value [12] was 674.
For `CCCn1c(=O)c2[nH]c(C3CCCC3)nc2n(CCC)c1=O` [1,3-DIPROPYL-8-CYCLOPENTYLXANTHINE [DPCPX]], the “Population Apoptotic (%)” value [1] was 35%, the “Population Fragmented Nuclei (%)” value [1] was 7% and the “Population Healthy Nuclei (%)” value [1] was 79%. For the same compound, the “Population Hoechst High Intensity Objects (%)” value [1] was 6%, the “Population Membrane Permeable-Phenotype (%)” value [1] was 0% and the “Population Mitochondria Different-Phenotype (%)” value [1] was 44%. The “Population Mitotic Cells (%)” value [1] was 64%, the “Population Normal (%)” value [1] was 93% and the “Population Pyknosed Nuclei (%)” value [1] was 12%. The “Population Tubulin-Different-Phenotype (%)” value [1] was 32%, the “Total Cell Count” value [1] was 443 and the “Population Apoptotic (%)” value [2] was 54%. The “Population Fragmented Nuclei (%)” value [2] was 3%, the “Population Healthy Nuclei (%)” value [2] was 81% and the “Population Hoechst High Intensity Objects (%)” value [2] was 3%. For the same compound, the “Population Mitochondria Different-Phenotype (%)” value [2] was 52%, the “Population Mitotic Cells (%)” value [2] was 45% and the “Population Normal (%)” value [2] was 96%. For the same compound, the “Population Pyknosed Nuclei (%)” value [2] was 14%, the “Population Tubulin-Different-Phenotype (%)” value [2] was 15% and the “Total Cell Count” value [2] was 361. The “Population Apoptotic (%)” value [3] was 60%, the “Population Fragmented Nuclei (%)” value [3] was 12% and the “Population Healthy Nuclei (%)” value [3] was 68%. The “Population Hoechst High Intensity Objects (%)” value [3] was 5%, the “Population Membrane Permeable-Phenotype (%)” value [3] was 0% and the “Population Mitochondria Different-Phenotype (%)” value [3] was 58%. The “Population Mitotic Cells (%)” value [3] was 39%, the “Population Normal (%)” value [3] was 94% and the “Population Pyknosed Nuclei (%)” value [3] was 19%. For the same compound, the “Population Tubulin-Different-Phenotype (%)” value [3] was 51%, the “Total Cell Count” value [3] was 295 and the “Population Apoptotic (%)” value [4] was 54%. For the same compound, the “Population Fragmented Nuclei (%)” value [4] was 7%, the “Population Healthy Nuclei (%)” value [4] was 75% and the “Population Hoechst High Intensity Objects (%)” value [4] was 18%. The “Population Mitochondria Different-Phenotype (%)” value [4] was 68%, the “Population Mitotic Cells (%)” value [4] was 45% and the “Population Normal (%)” value [4] was 81%. For the same compound, the “Population Pyknosed Nuclei (%)” value [4] was 16%, the “Population Tubulin-Different-Phenotype (%)” value [4] was 45% and the “Total Cell Count” value [4] was 337. The “Population Apoptotic (%)” value [5] was 26%, the “Population Fragmented Nuclei (%)” value [5] was 8% and the “Population Healthy Nuclei (%)” value [5] was 78%. The “Population Hoechst High Intensity Objects (%)” value [5] was 4%, the “Population Membrane Permeable-Phenotype (%)” value [5] was 1% and the “Population Mitochondria Different-Phenotype (%)” value [5] was 25%. For the same compound, the “Population Mitotic Cells (%)” value [5] was 73%, the “Population Normal (%)” value [5] was 95% and the “Population Pyknosed Nuclei (%)” value [5] was 13%. The “Population Tubulin-Different-Phenotype (%)” value [5] was 20%, the “Total Cell Count” value [5] was 610 and the “Population Apoptotic (%)” value [6] was 28%. The “Population Fragmented Nuclei (%)” value [6] was 7%, the “Population Healthy Nuclei (%)” value [6] was 82% and the “Population Hoechst High Intensity Objects (%)” value [6] was 3%. The “Population Membrane Permeable-Phenotype (%)” value [6] was 0%, the “Population Mitochondria Different-Phenotype (%)” value [6] was 45% and the “Population Mitotic Cells (%)” value [6] was 71%. The “Population Normal (%)” value [6] was 96%, the “Population Pyknosed Nuclei (%)” value [6] was 10% and the “Population Tubulin-Different-Phenotype (%)” value [6] was 19%. For the same compound, the “Total Cell Count” value [6] was 403, the “Population Apoptotic (%)” value [7] was 50% and the “Population Fragmented Nuclei (%)” value [7] was 8%. The “Population Healthy Nuclei (%)” value [7] was 76%, the “Population Hoechst High Intensity Objects (%)” value [7] was 4% and the “Population Membrane Permeable-Phenotype (%)” value [7] was 0%. The “Population Mitochondria Different-Phenotype (%)” value [7] was 43%, the “Population Mitotic Cells (%)” value [7] was 50% and the “Population Normal (%)” value [7] was 95%. For the same compound, the “Population Pyknosed Nuclei (%)” value [7] was 14%, the “Population Tubulin-Different-Phenotype (%)” value [7] was 40% and the “Total Cell Count” value [7] was 379. The “Population Apoptotic (%)” value [8] was 41%, the “Population Fragmented Nuclei (%)” value [8] was 7% and the “Population Healthy Nuclei (%)” value [8] was 79%. The “Population Hoechst High Intensity Objects (%)” value [8] was 15%, the “Population Mitochondria Different-Phenotype (%)” value [8] was 55% and the “Population Mitotic Cells (%)” value [8] was 58%. For the same compound, the “Population Normal (%)” value [8] was 84%, the “Population Pyknosed Nuclei (%)” value [8] was 13% and the “Population Tubulin-Different-Phenotype (%)” value [8] was 31%. The “Total Cell Count” value [8] was 411, the “Population Apoptotic (%)” value [9] was 33% and the “Population Fragmented Nuclei (%)” value [9] was 11%. The “Population Healthy Nuclei (%)” value [9] was 81%, the “Population Hoechst High Intensity Objects (%)” value [9] was 1% and the “Population Membrane Permeable-Phenotype (%)” value [9] was 1%. For the same compound, the “Population Mitochondria Different-Phenotype (%)” value [9] was 17%, the “Population Mitotic Cells (%)” value [9] was 66% and the “Population Normal (%)” value [9] was 98%. For the same compound, the “Population Pyknosed Nuclei (%)” value [9] was 7%, the “Population Tubulin-Different-Phenotype (%)” value [9] was 17% and the “Total Cell Count” value [9] was 957. The “Population Apoptotic (%)” value [10] was 39%, the “Population Fragmented Nuclei (%)” value [10] was 14% and the “Population Healthy Nuclei (%)” value [10] was 80%. The “Population Hoechst High Intensity Objects (%)” value [10] was 3%, the “Population Membrane Permeable-Phenotype (%)” value [10] was 0% and the “Population Mitochondria Different-Phenotype (%)” value [10] was 22%. For the same compound, the “Population Mitotic Cells (%)” value [10] was 60%, the “Population Normal (%)” value [10] was 96% and the “Population Pyknosed Nuclei (%)” value [10] was 5%. For the same compound, the “Population Tubulin-Different-Phenotype (%)” value [10] was 13%, the “Total Cell Count” value [10] was 593 and the “Population Apoptotic (%)” value [11] was 29%. The “Population Fragmented Nuclei (%)” value [11] was 14%, the “Population Healthy Nuclei (%)” value [11] was 76% and the “Population Hoechst High Intensity Objects (%)” value [11] was 3%. The “Population Membrane Permeable-Phenotype (%)” value [11] was 1%, the “Population Mitochondria Different-Phenotype (%)” value [11] was 37% and the “Population Mitotic Cells (%)” value [11] was 70%. For the same compound, the “Population Normal (%)” value [11] was 96%, the “Population Pyknosed Nuclei (%)” value [11] was 8% and the “Population Tubulin-Different-Phenotype (%)” value [11] was 30%. The “Total Cell Count” value [11] was 511, the “Population Apoptotic (%)” value [12] was 45% and the “Population Healthy Nuclei (%)” value [12] was 75%. For the same compound, the “Population Hoechst High Intensity Objects (%)” value [12] was 7%, the “Population Membrane Permeable-Phenotype (%)” value [12] was 0% and the “Population Mitochondria Different-Phenotype (%)” value [12] was 36%. For the same compound, the “Population Mitotic Cells (%)” value [12] was 54%, the “Population Normal (%)” value [12] was 92% and the “Population Pyknosed Nuclei (%)” value [12] was 10%. For the same compound, the “Population Tubulin-Different-Phenotype (%)” value [12] was 23% and the “Total Cell Count” value [12] was 516.
